pIC50: −log10 of the molar value.
Experiments:
Leishmania donovani = assay: Antileishmanial activity against Leishmania donovani MHOM-ET-67/L82 axenic amastigotes after 70 hrs by resazurin staining based fluorescence assay; type: functional, organism-based; conditions: MHOM-ET-67/L82, 70 h
Procedure, shortened: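 Axenically grown amastigotes of strain MHOM-ET-67/L82 were exposed to serial drug dilutions of 11 3-fold steps spanning 100 to 0.001 μg/mL, with miltefosine as reference. IC50 was obtained by linear regression. Each assay was run singly and repeated at least twice, and the reported value is the average of two independent assays.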

[1] = Selectivity index, ratio of IC50 for rat L6 cells to IC50 for Plasmodium falciparum NF54 infected in human erythrocytes; type: toxicity, cell-based; conditions: read-out: Ratio IC50
Procedure, shortened: (§1)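 The selectivity index is the IC50 in L6 cells divided by the IC50 in the named parasite. Each IC50 comes from 11-step 3-fold dilution series (100 to 0.001 μg/mL) fitted by linear regression and averaged over two independent assays.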

[2] = Selectivity index, ratio of IC50 for rat L6 cells to IC50 for axenic amastigotes; procedure, shortened: as §1
Plasmodium falciparum = assay: Antiplasmodial activity against Plasmodium falciparum NF54 infected in human erythrocytes assessed as reduction in [3H]-hypoxanthine incorporation pretreated for 48 hrs followed by [3H]-hypoxanthine addition measured after 24 hrs by liquid scintillation counting method; type: functional, organism-based
Procedure, shortened: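 Erythrocytic-stage NF54 parasites were tested over 11 3-fold serial dilutions from 100 to 0.001 μg/mL, with chloroquine as reference. IC50 was derived by linear regression. Runs were single and repeated at least twice, and the value given is the mean of two independent assays.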

L6 = assay: Cytotoxicity against rat L6 cells; type: cell-based
Procedure, shortened: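 Rat skeletal myoblast L6 cells were exposed to 11 3-fold serial drug dilutions covering 100 to 0.001 μg/mL, with podophyllotoxin as reference. IC50 was calculated by linear regression. Runs were single and repeated at least two times, and the figure is the mean of two independent assays.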

| Structure (SMILES) | pIC50 (Leishmania donovani) | selectivity ratio [1] | Ratio IC50 [2] | pIC50 (Plasmodium falciparum) | pIC50 (L6) |
| --- | --- | --- | --- | --- | --- |
| CC(C)=CCc1c(O)c2c(c(C(=O)C(C)C)c1O)OC1(C2)OC(C)=C(C)C1=O (configuration not stated) | 5.72 | 1.9 | 10.5 | 4.64 | 4.70 |
| CCc1oc(=O)c(Cc2c(O)c(CC=C(C)C)c(O)c(C(=O)C(C)C)c2O)c(O)c1C | 4.86 | 7.6 | 3.8 | 5.13 | 4.28 |
| Cc1oc(=O)c(Cc2c(O)c(C)c(C)oc2=O)c(O)c1C | 4.80 | 2.5 | 1.7 | 4.65 | 4.58 |
| CCc1oc(=O)c(Cc2c(O)c(CC=C(C)CCC=C(C)C)c(O)c(C(=O)C(C)C)c2O)c(O)c1C | 5.57 | 11.3 | 15 | 5.42 | 4.40 |
| CCC(=O)c1c(O)c(CC=C(C)C)c(O)c2c1OC1(C2)OC(C)=C(C)C1=O (configuration not stated) | 5.15 | 0.8 | 6.2 | 4.50 | 4.36 |
| CC(=O)c1c(O)c(CC=C(C)CCC=C(C)C)c(O)c2c1OC1(C2)OC(C)=C(C)C1=O (configuration not stated) | 5.55 | 2.2 | 15.6 | 4.62 | 4.36 |
| CCc1oc(=O)c(Cc2c(O)c(CC=C(C)CCC=C(C)C)c(O)c(C(=O)C(C)CC)c2O)c(O)c1C (configuration not stated) | 5.25 | 15.7 | 6.4 | 5.92 | 4.44 |
| CCC(C)C(=O)c1c(O)c(CC=C(C)C)c(O)c(Cc2c(O)c(C)c(C)oc2=O)c1O (configuration not stated) | 5.32 | 7.9 | 11.5 | 5.26 | 4.26 |
| CCc1oc(=O)c(Cc2c(O)c(CC=C(C)C)c(O)c(C(=O)C(C)CC)c2O)c(O)c1C (configuration not stated) | 4.77 | 5.36 | 2.25 | 5.60 | 4.42 |
| CCc1oc(=O)c(Cc2c(O)c3c(c(C(=O)C(C)C)c2O)OC(C)(CCC=C(C)C)C=C3)c(O)c1C (racemic) | 5.72 | 2.3 | 11.2 | 5.03 | 4.67 |
| CCc1oc(=O)c(Cc2c(O)c(C)c(C)oc2=O)c(O)c1C | 4.81 | 3.4 | 2.8 | 4.74 | 4.36 |
| COc1cc([C@@H]2c3cc4c(cc3[C@H](O)[C@H]3COC(=O)[C@H]23)OCO4)cc(OC)c1OC [PODOFILOX] |  |  |  |  | 8.30 |
| CC(=O)c1c(O)c(CC=C(C)C)c(O)c2c1OC1(C2)OC(C)=C(C)C1=O (configuration not stated) | 5.29 | 3.9 | 11.1 | 4.84 | 4.25 |
| CCc1oc(=O)c(Cc2c(O)c(C(=O)C(C)C)c(O)c3c2O[C@@]2(C)CC[C@@H]4[C@H]2[C@H]3C4(C)C)c(O)c1C | 5.70 | 1.7 | 6 | 5.15 | 4.92 |
| CCC1=C(C)C(=O)C2(Cc3c(O)c(CC=C(C)C)c(O)c(C(C)=O)c3O2)O1 (configuration not stated) | 5.24 | 2.3 | 9.5 | 4.64 | 4.26 |
| CCc1oc(=O)c(Cc2c(O)c(Cc3c(O)c(C)c(CC)oc3=O)c(O)c(C(=O)C(C)C)c2O)c(O)c1C | 5.60 | 4.4 | 22.9 | 5.07 | 4.24 |
| CCCCCCCCCCCCCCCCOP(=O)([O-])OCC[N+](C)(C)C [MILTEFOSINE] | 6.55 |  |  |  |  |
| CCC1=C(C)C(=O)C2(Cc3c(O)c(CC=C(C)C)c(O)c(C(=O)C(C)C)c3O2)O1 (configuration not stated) | 5.22 | 2.1 | 7.2 | 4.74 | 4.37 |
| CC(C)=CCc1c(O)c(Cc2c(O)c(C)c(C)oc2=O)c(O)c(C(=O)C(C)C)c1O | 5.24 | 5.5 | 10.4 | 5.10 | 4.21 |
| CC(C)=CCCC(C)=CCc1c(O)c(Cc2c(O)c(C)c(C)oc2=O)c(O)c(C(=O)C(C)C)c1O | 5.51 | 9.6 | 12.3 | 5.24 | 4.42 |
| CCC(C)C(=O)c1c(O)c(CC=C(C)C)c(O)c2c1OC1(C2)OC(C)=C(C)C1=O (configuration not stated) | 5.77 | 4.8 | 7.6 | 5.12 | 4.88 |
| CC(C)=CCCC(C)=CCc1c(O)c2c(c(C(=O)C(C)C)c1O)OC1(C2)OC(C)=C(C)C1=O (configuration not stated) | 5.66 | 5.5 | 8.5 | 5.14 | 4.73 |
| CCC(C)C(=O)c1c(O)c(CC=C(C)CCC=C(C)C)c(O)c(Cc2c(O)c(C)c(C)oc2=O)c1O (configuration not stated) | 5.36 | 7.7 | 11.1 | 5.59 | 4.32 |
| CCc1oc(=O)c(Cc2c(O)c(C)c(CC)oc2=O)c(O)c1C [HELIPYRONE] | 4.83 | 5.4 | 3.6 | 5.05 | 4.27 |
| CC(=O)c1c(O)c(Cc2c(O)c(C)c(C)oc2=O)c(O)c2c1OC(C)(C)C=C2 | 5.74 | 4.7 | 29.7 | 4.95 | 4.27 |
